Converted amounts (≈) assume the structure as drawn.

Common to all, as to assay type: functional
Test [1] concerns Bacillus subtilis. The test is described as follows: Antibacterial activity against Bacillus subtilis after 24 hrs by MTT method. In outline:
(§1)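 MIC by broth microdilution in MH medium, with MTT colorimetric read-out. Compounds come from a 50 mg/mL DMSO stock and are serially diluted in the plates. Inoculum is about 10⁵ cfu/mL, incubated at 37 °C for 24 h. The MIC is first read visually. MTT at 2 mg/mL in PBS (0.01 mol/L, pH 7.4) is then added, with a further 4–5 h at room temperature.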
(In general: Formazan colour is commonly taken as a measure of viable cells.)

Test [2] concerns Staphylococcus aureus. The test is described as follows: Antibacterial activity against Staphylococcus aureus after 24 hrs by MTT method. Summed up:
as §1

Test [3] deals with Pseudomonas fluorescens. The test is described as follows: Antibacterial activity against Pseudomonas fluorescens after 24 hrs by MTT method. Summed up: as §1
Test [4] deals with Escherichia coli. Nature of the test: Antibacterial activity against Escherichia coli after 24 hrs by MTT method. In outline:
as §1

Turning to `CCN(CC)CCOc1cc(O)c2c(=O)cc(-c3ccc4c(c3)OCCO4)oc2c1`, the MIC was determined as 12.5 µg/mL (≈ 30.4 µM) in test [1], 25 µg/mL (≈ 60.8 µM) in test [2], 12.5 µg/mL (≈ 30.4 µM) in test [3] and 25 µg/mL (≈ 60.8 µM) in test [4].
With `O=c1cc(-c2ccc3c(c2)OCCO3)oc2cc(OCCNCc3ccc(F)cc3)cc(O)c12`, the MIC in test [1] worked out at 1.56 µg/mL (≈ 3.37 µM); in test [2], 3.12 µg/mL (≈ 6.74 µM); in test [3], 6.25 µg/mL (≈ 13.5 µM); in test [4], 12.5 µg/mL (≈ 27 µM).
Regarding `CC(C)CNCCOc1cc(O)c2c(=O)cc(-c3ccc4c(c3)OCCO4)oc2c1`, the MIC in test [1] worked out at 12.5 µg/mL (≈ 30.4 µM); in test [2], 25 µg/mL (≈ 60.8 µM); in test [3], 12.5 µg/mL (≈ 30.4 µM); in test [4] it was 25 µg/mL (≈ 60.8 µM).
Regarding `O=c1cc(-c2ccc3c(c2)OCCO3)oc2cc(O)cc(O)c12`, the MIC in test [1] amounted to 12.5 µg/mL (≈ 40 µM); in test [2], 25 µg/mL (≈ 80.1 µM); in test [3], 12.5 µg/mL (≈ 40 µM); in test [4], 50 µg/mL (≈ 160 µM).
With `O=c1cc(-c2ccc3c(c2)OCCO3)oc2cc(OCCNCCO)cc(O)c12`, the MIC in test [1] was 12.5 µg/mL (≈ 31.3 µM); in test [2] it was 25 µg/mL (≈ 62.6 µM); in test [3], 6.25 µg/mL (≈ 15.6 µM); in test [4], 25 µg/mL (≈ 62.6 µM).
On to `CCCCNCCOc1cc(O)c2c(=O)cc(-c3ccc4c(c3)OCCO4)oc2c1`, for which the MIC in test [1] stood at 12.5 µg/mL (≈ 30.4 µM); in test [2], 25 µg/mL (≈ 60.8 µM); in test [3] it was 6.25 µg/mL (≈ 15.2 µM); in test [4], 25 µg/mL (≈ 60.8 µM).
Turning to `O=c1cc(-c2ccc3c(c2)OCCO3)oc2cc(OCCNCc3ccccc3)cc(O)c12`, the MIC amounted to 3.12 µg/mL (≈ 7.02 µM) in test [1], 6.25 µg/mL (≈ 14 µM) in test [2], 6.25 µg/mL (≈ 14 µM) in test [3] and 12.5 µg/mL (≈ 28.1 µM) in test [4].
As for `NC[C@H]1O[C@H](O[C@H]2[C@H](O)[C@@H](O[C@H]3O[C@H](CO)[C@@H](O)[C@H](N)[C@H]3O)[C@H](N)C[C@@H]2N)[C@H](N)[C@@H](O)[C@@H]1O` [BEKANAMYCIN], the MIC in test [1] turned out to be 0.39 µg/mL (≈ 0.807 µM); in test [2], 1.56 µg/mL (≈ 3.23 µM); in test [3] it was 3.12 µg/mL (≈ 6.46 µM); in test [4], 3.12 µg/mL (≈ 6.46 µM).
Consider `O=c1cc(-c2ccc3c(c2)OCCO3)oc2cc(OCCNC3CCCCC3)cc(O)c12`, for which the MIC in test [1] was determined as 6.25 µg/mL (≈ 14.3 µM); in test [2] it was 12.5 µg/mL (≈ 28.6 µM); in test [3], 12.5 µg/mL (≈ 28.6 µM); in test [4], 25 µg/mL (≈ 57.1 µM).
For `O=c1cc(-c2ccc3c(c2)OCCO3)oc2cc(OCCN3CCOCC3)cc(O)c12`, the MIC in test [1] came out at 3.12 µg/mL (≈ 7.35 µM); in test [2], 6.25 µg/mL (≈ 14.7 µM); in test [3] it was 6.25 µg/mL (≈ 14.7 µM); in test [4], 12.5 µg/mL (≈ 29.4 µM).
`O=c1cc(-c2ccc3c(c2)OCCO3)oc2cc(OCCNCCN3CCOCC3)cc(O)c12`: the MIC in test [1] was 1.56 µg/mL (≈ 3.33 µM); in test [2] it was 6.25 µg/mL (≈ 13.3 µM); in test [3] it was 3.12 µg/mL (≈ 6.67 µM); in test [4], 12.5 µg/mL (≈ 26.7 µM).
On to `O=c1cc(-c2ccc3c(c2)OCCO3)oc2cc(OCCN3CCCC3)cc(O)c12`, for which the MIC in test [1] stood at 6.25 µg/mL (≈ 15.3 µM); in test [2] it was 12.5 µg/mL (≈ 30.5 µM); in test [3], 12.5 µg/mL (≈ 30.5 µM); in test [4], 12.5 µg/mL (≈ 30.5 µM).
Turning to `CCCNCCOc1cc(O)c2c(=O)cc(-c3ccc4c(c3)OCCO4)oc2c1`, the MIC in test [1] was 12.5 µg/mL (≈ 31.5 µM); in test [2] it was 25 µg/mL (≈ 62.9 µM); in test [3] it was 12.5 µg/mL (≈ 31.5 µM); in test [4], 25 µg/mL (≈ 62.9 µM).
As to `O=c1cc(-c2ccc3c(c2)OCCO3)oc2cc(OCCN3CCNCC3)cc(O)c12`, the MIC is 6.25 µg/mL (≈ 14.7 µM) in test [1], 12.5 µg/mL (≈ 29.4 µM) in test [2], 6.25 µg/mL (≈ 14.7 µM) in test [3] and 12.5 µg/mL (≈ 29.4 µM) in test [4].
For the compound `O=c1cc(-c2ccc3c(c2)OCCO3)oc2cc(OCCN3CCCCC3)cc(O)c12`, the MIC in test [1] was found to be 6.25 µg/mL (≈ 14.8 µM); in test [2], 12.5 µg/mL (≈ 29.5 µM); in test [3], 12.5 µg/mL (≈ 29.5 µM); in test [4] it was 12.5 µg/mL (≈ 29.5 µM).
Regarding `O=c1cc(-c2ccc3c(c2)OCCO3)oc2cc(OCCNCCCN3CCOCC3)cc(O)c12`, the MIC in test [1] amounted to 1.56 µg/mL (≈ 3.24 µM); in test [2] it was 3.12 µg/mL (≈ 6.48 µM); in test [3] it was 3.12 µg/mL (≈ 6.48 µM); in test [4], 6.25 µg/mL (≈ 13 µM).
With `CC1(C)S[C@@H]2[C@H](NC(=O)Cc3ccccc3)C(=O)N2[C@H]1C(=O)O` [PENICILLIN G], the MIC was 1.56 µg/mL (≈ 4.67 µM) in test [1], 1.56 µg/mL (≈ 4.67 µM) in test [2], 6.25 µg/mL (≈ 18.7 µM) in test [3] and 6.25 µg/mL (≈ 18.7 µM) in test [4].
For the compound `O=c1cc(-c2ccc(O)c(O)c2)oc2cc(O)cc(O)c12` [LUTEOLIN], the MIC in test [1] stood at 25 µg/mL (≈ 87.3 µM); in test [2] it was 50 µg/mL (≈ 175 µM); in test [3] it was 25 µg/mL (≈ 87.3 µM); in test [4], 50 µg/mL (≈ 175 µM).
For `CCCN(CCC)CCOc1cc(O)c2c(=O)cc(-c3ccc4c(c3)OCCO4)oc2c1`, the MIC is 12.5 µg/mL (≈ 28.4 µM) in test [1], 12.5 µg/mL (≈ 28.4 µM) in test [2], 6.25 µg/mL (≈ 14.2 µM) in test [3] and 25 µg/mL (≈ 56.9 µM) in test [4].
Take `CN1CCN(CCOc2cc(O)c3c(=O)cc(-c4ccc5c(c4)OCCO5)oc3c2)CC1`: the MIC came to 6.25 µg/mL (≈ 14.3 µM) in test [1], 12.5 µg/mL (≈ 28.5 µM) in test [2], 6.25 µg/mL (≈ 14.3 µM) in test [3] and 12.5 µg/mL (≈ 28.5 µM) in test [4].
With `O=c1cc(-c2ccc3c(c2)OCCO3)oc2cc(OCCBr)cc(O)c12`, the MIC in test [1] is 12.5 µg/mL (≈ 29.8 µM); in test [2], 25 µg/mL (≈ 59.6 µM); in test [3], 12.5 µg/mL (≈ 29.8 µM); in test [4], 25 µg/mL (≈ 59.6 µM).
For `O=c1cc(-c2ccc3c(c2)OCCO3)oc2cc(OCCNC3CCCC3)cc(O)c12`, the MIC in test [1] worked out at 6.25 µg/mL (≈ 14.8 µM); in test [2], 12.5 µg/mL (≈ 29.5 µM); in test [3] it was 12.5 µg/mL (≈ 29.5 µM); in test [4] it was 25 µg/mL (≈ 59 µM).

What is called MIC is the least concentration at which growth counts as inhibited.

For the origin of these results see ChEMBL document CHEMBL1153843, “Synthesis and biological evaluation of novel luteolin derivatives as antibacterial agents” (2009).
